The results in this text go back to ChEMBL document CHEMBL4024710, “Discovery of novel 1,2,3,4-tetrahydrobenzo[4, 5]thieno[2, 3-c]pyridine derivatives as potent and selective CYP17 inhibitors” (Eur J Med Chem, 2017).

Bounds are passed on as bounds.

T5 sequence (P33261 whole entry): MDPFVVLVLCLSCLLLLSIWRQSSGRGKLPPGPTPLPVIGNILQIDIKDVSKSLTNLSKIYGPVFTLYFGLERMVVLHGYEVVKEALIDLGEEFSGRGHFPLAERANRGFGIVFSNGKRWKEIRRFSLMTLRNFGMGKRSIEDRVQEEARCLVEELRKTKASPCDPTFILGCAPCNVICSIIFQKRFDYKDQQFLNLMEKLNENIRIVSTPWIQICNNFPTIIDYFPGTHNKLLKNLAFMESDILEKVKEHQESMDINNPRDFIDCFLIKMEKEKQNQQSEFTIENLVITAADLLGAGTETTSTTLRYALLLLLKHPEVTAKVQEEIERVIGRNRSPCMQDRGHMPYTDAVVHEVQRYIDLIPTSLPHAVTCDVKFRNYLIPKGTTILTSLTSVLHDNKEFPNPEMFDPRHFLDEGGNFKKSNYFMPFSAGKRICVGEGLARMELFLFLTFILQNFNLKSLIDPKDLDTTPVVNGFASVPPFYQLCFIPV
Chain of Cytochrome P450 3A4 (P08684 whole entry): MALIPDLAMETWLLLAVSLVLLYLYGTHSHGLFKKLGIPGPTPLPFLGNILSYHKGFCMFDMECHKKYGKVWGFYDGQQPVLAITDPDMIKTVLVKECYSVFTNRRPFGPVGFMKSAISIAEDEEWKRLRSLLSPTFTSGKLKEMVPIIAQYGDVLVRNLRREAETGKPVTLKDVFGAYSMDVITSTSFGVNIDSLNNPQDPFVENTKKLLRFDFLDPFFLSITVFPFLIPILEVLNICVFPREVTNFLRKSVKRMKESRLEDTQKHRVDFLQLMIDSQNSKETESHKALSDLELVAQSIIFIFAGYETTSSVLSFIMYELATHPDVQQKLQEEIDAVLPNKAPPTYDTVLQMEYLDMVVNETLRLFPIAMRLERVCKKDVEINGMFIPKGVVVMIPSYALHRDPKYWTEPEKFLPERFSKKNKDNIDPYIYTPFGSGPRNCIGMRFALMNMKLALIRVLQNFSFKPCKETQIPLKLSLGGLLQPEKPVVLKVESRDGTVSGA

For the first data set, the target named is T1, Steroid 17-alpha-hydroxylase/17,20 lyase (Rattus norvegicus, UniProt P11715).
T1 sequence (P11715 whole entry): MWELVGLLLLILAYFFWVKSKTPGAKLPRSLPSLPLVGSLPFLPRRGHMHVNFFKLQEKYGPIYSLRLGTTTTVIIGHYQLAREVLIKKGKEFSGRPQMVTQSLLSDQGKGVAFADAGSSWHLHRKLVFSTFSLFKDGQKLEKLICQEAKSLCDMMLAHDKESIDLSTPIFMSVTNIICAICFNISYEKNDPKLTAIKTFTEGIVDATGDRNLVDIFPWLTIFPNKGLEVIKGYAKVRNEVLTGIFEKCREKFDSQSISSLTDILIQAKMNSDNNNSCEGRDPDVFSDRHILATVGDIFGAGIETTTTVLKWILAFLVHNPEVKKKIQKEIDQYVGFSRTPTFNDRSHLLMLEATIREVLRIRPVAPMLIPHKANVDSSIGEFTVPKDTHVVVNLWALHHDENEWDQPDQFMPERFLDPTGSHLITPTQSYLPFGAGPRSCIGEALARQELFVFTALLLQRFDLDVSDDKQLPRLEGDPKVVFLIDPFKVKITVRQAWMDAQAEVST
In words: Inhibition of CYP17 in Sprague-Dawley rat testes microsomes using 17-alpha hydroxyprogesterone as substrate and NADPH as cofactor pretreated for 5 mins followed by substrate and cofactor addition after 60 mins by LC/Ms analysis. More on the design: species or system Testis. The essentials:
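Rat testis microsomes from male SD rats weighing 220–250 g, prepared at 4 °C by differential centrifugation (9000 g, then 105,000 g pellet). 2 µg protein in 0.05 M phosphate pH 7.5 preincubated with inhibitor 5 min at 25 °C. Started with 10 µM 17α-hydroxyprogesterone plus 4.2 mM NADPH, 60 min at 25 °C, stopped with methanol. Androstenedione measured by LC/MS; IC50 is the mean of at least three experiments.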
With `CNC(=O)c1ccc2sc3c(c2c1)CCN(Cc1cccnc1)C3`, the IC50 is greater than 1000 nM.

Consider `Clc1ccc2sc3c(c2c1)CCN(Cc1cccnc1)C3`, for which the IC50 is 449 nM.

For the compound `O=C(c1cccnc1)N1CCc2c(sc3ccc(F)cc23)C1`, the IC50 is greater than 1000 nM.

As for `Oc1ccc2sc3c(c2c1)CCN(Cc1cccnc1)C3`, the IC50 came to 20.9 nM.

Consider `Fc1ccc2sc3c(c2c1)CCN(Cc1cncnc1)C3`, for which the IC50 was determined as 80.6 nM.

For `Brc1ccc2sc3c(c2c1)CCN(Cc1cccnc1)C3`, the IC50 is 517 nM.

Take `c1cncc(CN2CCc3c([nH]c4ccccc34)C2)c1`: the IC50 came out at 229 nM.

As to `COc1cncc(CN2CCc3c(sc4ccc(F)cc34)C2)c1`, the IC50 is 33.9 nM.

As for `Fc1cncc(CN2CCc3c(sc4ccc(F)cc34)C2)c1`, the IC50 is 56.5 nM.

As for `Cc1cncc(CN2CCc3c(sc4ccc(F)cc34)C2)c1`, the IC50 stood at 121 nM.

On to `COc1ccc2sc3c(c2c1)CCN(Cc1cccnc1)C3`, for which the IC50 was greater than 1000 nM.

For `Fc1ccc2sc3c(c2c1)CCN(Cc1c[nH]cn1)C3`, the IC50 is 29.8 nM.

In the case of `CC(=O)Nc1ccc2sc3c(c2c1)CCN(Cc1cccnc1)C3`, the IC50 is greater than 1000 nM.

In the case of `C=C(C)c1ccncc1CN1CCc2c(sc3ccc(F)cc23)C1`, the IC50 turned out to be 980 nM.

Another data set deals with T2, Steroid 17-alpha-hydroxylase/17,20 lyase (Homo sapiens, UniProt P05093).
T2 sequence (P05093 whole entry): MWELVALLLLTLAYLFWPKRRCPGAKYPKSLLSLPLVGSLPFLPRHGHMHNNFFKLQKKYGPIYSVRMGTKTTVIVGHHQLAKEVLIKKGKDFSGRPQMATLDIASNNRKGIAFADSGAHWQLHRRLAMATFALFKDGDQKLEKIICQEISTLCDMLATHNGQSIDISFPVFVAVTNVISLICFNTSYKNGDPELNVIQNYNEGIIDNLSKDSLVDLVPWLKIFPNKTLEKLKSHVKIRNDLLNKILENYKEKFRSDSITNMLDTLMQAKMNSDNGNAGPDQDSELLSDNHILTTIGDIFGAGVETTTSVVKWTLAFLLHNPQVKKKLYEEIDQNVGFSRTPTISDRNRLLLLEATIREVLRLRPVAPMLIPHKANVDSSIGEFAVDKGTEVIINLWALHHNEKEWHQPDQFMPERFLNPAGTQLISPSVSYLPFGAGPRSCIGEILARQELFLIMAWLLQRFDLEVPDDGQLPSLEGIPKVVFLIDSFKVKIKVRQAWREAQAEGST
Briefly: Inhibition of recombinant human CYP17 expressed in human A549 cell membranes using 17-alpha hydroxyprogesterone as substrate and NADPH as cofactor pretreated for 5 mins followed by substrate and cofactor addition after 60 mins by LC/MS analysis. The essentials: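 Enzyme source was purified membranes of A549 cells expressing human CYP17 from an adenoviral vector. 2 µg membrane protein in 0.05 M phosphate pH 7.5 with inhibitor, preincubated 5 min at 25 °C. Reaction started with 10 µM 17α-hydroxyprogesterone and 4.2 mM NADPH, run 60 min at 25 °C, methanol stop. Androstenedione quantified by LC/MS; IC50 is the mean of at least three experiments.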
As for `Oc1ccc2sc3c(c2c1)CCN(Cc1cccnc1)C3`, the IC50 amounted to 23.7 nM.

For `COc1cncc(CN2CCc3c(sc4ccc(F)cc34)C2)c1`, the IC50 was found to be 45 nM.

`Fc1cncc(CN2CCc3c(sc4ccc(F)cc34)C2)c1`: the IC50 stood at 45.4 nM.

On to `Fc1ccc2sc3c(c2c1)CCN(Cc1c[nH]cn1)C3`, for which the IC50 amounted to 24.3 nM.

Another data set has as its target Cytochrome P450 3A4 (Homo sapiens, UniProt P08684). In words: Inhibition of human hepatic CYP3A4. Type of data set: ADME.
On to `Oc1ccc2sc3c(c2c1)CCN(Cc1cccnc1)C3`, for which the IC50 is 5280 nM.

`COc1cncc(CN2CCc3c(sc4ccc(F)cc34)C2)c1` displayed a 50% inhibitory concentration (IC50) of 6530 nM.

With `Fc1cncc(CN2CCc3c(sc4ccc(F)cc34)C2)c1`, 9030 nM corresponded to half-maximal inhibition (IC50).

`Fc1ccc2sc3c(c2c1)CCN(Cc1c[nH]cn1)C3` gave an IC50 of 685 nM.

For another data set, the target named is T3, CYP1A2 (Homo sapiens, UniProt P05177).
T3 sequence (P05177 whole entry): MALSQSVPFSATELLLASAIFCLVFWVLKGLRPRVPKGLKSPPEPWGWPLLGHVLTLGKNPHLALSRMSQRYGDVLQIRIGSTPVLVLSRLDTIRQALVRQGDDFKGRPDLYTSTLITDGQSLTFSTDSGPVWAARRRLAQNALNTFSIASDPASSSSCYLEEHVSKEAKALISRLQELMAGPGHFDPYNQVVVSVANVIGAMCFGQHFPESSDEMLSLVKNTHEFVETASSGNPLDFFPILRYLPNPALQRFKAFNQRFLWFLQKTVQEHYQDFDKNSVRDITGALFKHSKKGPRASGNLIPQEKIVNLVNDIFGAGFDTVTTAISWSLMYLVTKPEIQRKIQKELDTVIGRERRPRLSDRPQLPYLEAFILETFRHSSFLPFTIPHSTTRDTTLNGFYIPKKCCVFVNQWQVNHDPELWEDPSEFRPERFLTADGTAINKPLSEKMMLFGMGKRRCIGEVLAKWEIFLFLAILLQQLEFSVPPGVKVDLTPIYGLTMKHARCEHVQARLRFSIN
In words: Inhibition of human hepatic CYP1A2 at 1 uM relative to control. The data set is classed as ADME.
`Oc1ccc2sc3c(c2c1)CCN(Cc1cccnc1)C3` yielded an inhibition at 1 µM of 25.4%.

In turn, `COc1cncc(CN2CCc3c(sc4ccc(F)cc34)C2)c1` gave an inhibition at 1 µM of 8.7%.

`Fc1cncc(CN2CCc3c(sc4ccc(F)cc34)C2)c1`: the inhibition at 1 µM came to 10.6%.

The compound `Fc1ccc2sc3c(c2c1)CCN(Cc1c[nH]cn1)C3` registered an inhibition at 1 µM of 87.9%.

For a further data set, the target named is T3, CYP1A2. In words: Inhibition of human hepatic CYP1A2 at 10 uM relative to control. Type of data set: ADME.
The compound `Oc1ccc2sc3c(c2c1)CCN(Cc1cccnc1)C3` showed an inhibition at 10 µM of 71.2%.

Take `COc1cncc(CN2CCc3c(sc4ccc(F)cc34)C2)c1`: the inhibition at 10 µM is 61.2%.

In turn, `Fc1cncc(CN2CCc3c(sc4ccc(F)cc34)C2)c1` showed an inhibition at 10 µM of 69.5%.

Compound `Fc1ccc2sc3c(c2c1)CCN(Cc1c[nH]cn1)C3` returned an inhibition at 10 µM of 99.4%.

In the next data set the target is T4, CYP2C9 (Homo sapiens, UniProt P11712). In words: Inhibition of human hepatic CYP2C9 at 1 uM relative to control. Type of data set: ADME.
T4 sequence (P11712 whole entry): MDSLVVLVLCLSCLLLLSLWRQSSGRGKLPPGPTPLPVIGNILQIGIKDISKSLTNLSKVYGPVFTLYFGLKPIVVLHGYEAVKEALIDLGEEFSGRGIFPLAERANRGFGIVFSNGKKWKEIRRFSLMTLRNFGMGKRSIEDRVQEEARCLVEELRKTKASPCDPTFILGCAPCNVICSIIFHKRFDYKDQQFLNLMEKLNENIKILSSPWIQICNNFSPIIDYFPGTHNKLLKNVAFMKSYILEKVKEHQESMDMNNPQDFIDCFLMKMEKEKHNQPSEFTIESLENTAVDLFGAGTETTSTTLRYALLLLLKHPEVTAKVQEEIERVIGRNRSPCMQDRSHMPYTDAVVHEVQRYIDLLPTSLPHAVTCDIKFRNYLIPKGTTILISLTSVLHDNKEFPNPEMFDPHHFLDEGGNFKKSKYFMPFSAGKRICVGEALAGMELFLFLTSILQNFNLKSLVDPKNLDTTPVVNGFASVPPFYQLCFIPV
In the case of `Oc1ccc2sc3c(c2c1)CCN(Cc1cccnc1)C3`, the inhibition at 1 µM worked out at 0%.

`COc1cncc(CN2CCc3c(sc4ccc(F)cc34)C2)c1` had an inhibition at 1 µM of 0%.

In the case of `Fc1cncc(CN2CCc3c(sc4ccc(F)cc34)C2)c1`, at 1 µM the inhibition was 0%.

Take `Fc1ccc2sc3c(c2c1)CCN(Cc1c[nH]cn1)C3`: the inhibition at 1 µM came out at 98.5%.

A further data set addresses T4, CYP2C9. In words: Inhibition of human hepatic CYP2C9 at 10 uM relative to control. Type of data set: ADME.
Consider `Oc1ccc2sc3c(c2c1)CCN(Cc1cccnc1)C3`, for which the inhibition at 10 µM came to 17.5%.

Take `COc1cncc(CN2CCc3c(sc4ccc(F)cc34)C2)c1`: at 10 µM the inhibition was 53.8%.

With `Fc1cncc(CN2CCc3c(sc4ccc(F)cc34)C2)c1`, the inhibition at 10 µM was found to be 51.6%.

`Fc1ccc2sc3c(c2c1)CCN(Cc1c[nH]cn1)C3` registered an inhibition at 10 µM of 100%.

The next data set concerns the target T5, CYP2C19 (Homo sapiens, UniProt P33261). In words: Inhibition of human hepatic CYP2C19 at 1 uM relative to control. Type of data set: ADME.
`Oc1ccc2sc3c(c2c1)CCN(Cc1cccnc1)C3` returned an inhibition at 1 µM of 7.9%.

With `COc1cncc(CN2CCc3c(sc4ccc(F)cc34)C2)c1`, the inhibition at 1 µM turned out to be 0%.

On to `Fc1cncc(CN2CCc3c(sc4ccc(F)cc34)C2)c1`, for which the inhibition at 1 µM was 5.3%.

With `Fc1ccc2sc3c(c2c1)CCN(Cc1c[nH]cn1)C3`, the inhibition at 1 µM turned out to be 91.2%.

In another data set the target is T5, CYP2C19. In words: Inhibition of human hepatic CYP2C19 at 10 uM relative to control. The data set is classed as ADME.
With `Oc1ccc2sc3c(c2c1)CCN(Cc1cccnc1)C3`, testing at 10 µM gave an inhibition of 71.6%.

`COc1cncc(CN2CCc3c(sc4ccc(F)cc34)C2)c1` displayed an inhibition at 10 µM of 84.9%.

The compound `Fc1cncc(CN2CCc3c(sc4ccc(F)cc34)C2)c1` displayed an inhibition at 10 µM of 61.3%.

Compound `Fc1ccc2sc3c(c2c1)CCN(Cc1c[nH]cn1)C3` gave an inhibition at 10 µM of 98.7%.

For another data set, the target named is T6, CYP2D6 (Homo sapiens, UniProt P10635). Briefly: Inhibition of human hepatic CYP2D6 at 1 uM relative to control. Type of data set: ADME.
T6 sequence (P10635 whole entry): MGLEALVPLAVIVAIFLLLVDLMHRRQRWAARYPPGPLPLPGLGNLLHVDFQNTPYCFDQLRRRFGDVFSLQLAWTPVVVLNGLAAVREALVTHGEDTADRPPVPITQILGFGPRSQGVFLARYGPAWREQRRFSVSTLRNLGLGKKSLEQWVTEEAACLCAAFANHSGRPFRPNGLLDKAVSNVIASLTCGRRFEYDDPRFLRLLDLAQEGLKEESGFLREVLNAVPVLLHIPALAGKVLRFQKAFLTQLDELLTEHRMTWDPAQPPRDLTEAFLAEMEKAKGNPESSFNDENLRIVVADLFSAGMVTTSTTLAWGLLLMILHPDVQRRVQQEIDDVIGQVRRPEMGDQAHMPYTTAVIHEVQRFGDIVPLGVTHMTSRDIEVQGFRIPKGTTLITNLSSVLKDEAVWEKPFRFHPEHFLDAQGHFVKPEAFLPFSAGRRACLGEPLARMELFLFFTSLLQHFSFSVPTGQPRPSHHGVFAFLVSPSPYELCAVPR
For `Oc1ccc2sc3c(c2c1)CCN(Cc1cccnc1)C3`, 1 µM produced 1.3% inhibition.

Compound `COc1cncc(CN2CCc3c(sc4ccc(F)cc34)C2)c1` returned an inhibition at 1 µM of 21.7%.

The compound `Fc1cncc(CN2CCc3c(sc4ccc(F)cc34)C2)c1` had an inhibition at 1 µM of 50.8%.

Take `Fc1ccc2sc3c(c2c1)CCN(Cc1c[nH]cn1)C3`: the inhibition at 1 µM is 35.7%.

Another data set deals with T6, CYP2D6. In words: Inhibition of human hepatic CYP2D6 at 10 uM relative to control. The data set is classed as ADME.
In turn, `Oc1ccc2sc3c(c2c1)CCN(Cc1cccnc1)C3` registered an inhibition at 10 µM of 18.9%.

On to `COc1cncc(CN2CCc3c(sc4ccc(F)cc34)C2)c1`, for which 10 µM produced 76.1% inhibition.

`Fc1cncc(CN2CCc3c(sc4ccc(F)cc34)C2)c1` showed an inhibition at 10 µM of 62.5%.

With `Fc1ccc2sc3c(c2c1)CCN(Cc1c[nH]cn1)C3`, the inhibition at 10 µM came out at 49.6%.
